# Assay results collected from several papers.
Structure (SMILES),tested on,test,test system,conditions,measurement,result
CC(=O)OCC1=C(C(=O)O)N2C(=O)[C@@H](NC(=O)Cc3cccs3)[C@H]2SC1,Salmonella enterica,"microbial growth, broth dilution",ATCC13076 TYPHIMURIUM,,MIC,3.12 µg/mL
O=C(O)c1ccc(NCc2ccc([N+](=O)[O-])cc2)cc1,NCI-H69,"cell growth or viability, resazurin",,72 h,IC50,> 100 µM
CN(C)CCNC(=O)c1ccc(-c2nc3ccc4[nH]ncc4c3c3c2CCCC3)cc1,BJ,cell growth or viability,,72 h,GI50,> 10 µM
CCCS(=O)(=O)Oc1ccc(C=NNC(=O)CSc2nc3ccc(Cl)cc3c(=O)n2-c2ccccc2)cc1OC,Bacillus cereus,"microbial growth, well diffusion",,20 µg/mL,inhibition zone,2 mm
CC(=O)C1=NN(c2ccc([N+](=O)[O-])cc2)C(=C(C#N)C(=O)c2ccc(Nc3cnccn3)cc2)S1,Salmonella enterica,"microbial growth, broth dilution",ATCC13076 TYPHIMURIUM,,MIC,12.5 µg/mL
CC(C)(C)c1cc(NC(=O)Nc2ccc(-c3cn4c(n3)sc3cc(OCCN5CCOCC5)ccc34)cc2)no1,BJ,cell growth or viability,,72 h,GI50,> 10 µM
N=c1sc(C(=O)c2ccc(Nc3cnccn3)cc2)nn1-c1ccc([N+](=O)[O-])cc1,Salmonella enterica,"microbial growth, broth dilution",ATCC13076 TYPHIMURIUM,,MIC,6.25 µg/mL
COc1cccc(CNc2ccc(C(=O)O)cc2)c1,NCI-H69,"cell growth or viability, resazurin",,72 h,IC50,> 100 µM
Cc1n[nH]c2ccc3nc(-c4ccc(C(=O)NCCN(C)C)cc4)c4c(c3c12)CCCC4,BJ,cell growth or viability,,72 h,GI50,7.16 µM
O=C(O)c1cn(C2CC2)c2cc(N3CCNCC3)c(F)cc2c1=O,Salmonella enterica,"microbial growth, well diffusion",TYPHIMURIUM,20 µg/mL,inhibition zone,4 mm
COc1ccccc1CNc1ccc(C(=O)O)cc1,NCI-H69,"cell growth or viability, resazurin",,72 h,IC50,> 100 µM
CCS(=O)(=O)Oc1ccc(C=NNC(=O)CSc2nc3ccc(Cl)cc3c(=O)n2-c2ccccc2)cc1,Salmonella enterica,"microbial growth, broth dilution",TYPHIMURIUM,,MIC,21 µg/mL
Cc1nc(Nc2ncc(C(=O)Nc3c(C)cccc3Cl)s2)cc(N2CC[C@H](O)C2)n1,JVM-2,"cell growth or viability, ATP luminescence",,"10 µM, 72 h",inhibition,61%
CN(C)CCNC(=O)c1ccc(-c2nc3ccc4[nH]ncc4c3c3c2CCCCC3)c(F)c1,BJ,cell growth or viability,,72 h,GI50,6.58 µM
Nc1ccc(S(=O)(=O)Nc2ncccn2)cc1,Bacillus cereus,"microbial growth, well diffusion",,20 µg/mL,inhibition zone,3 mm
CN(C)CCNC(=O)c1ccc(-c2nc3ccc4[nH]ncc4c3c3c2CCCCC3)cc1,BJ,cell growth or viability,,72 h,GI50,8.63 µM
COc1ccc(C=NNC(=O)CSc2nc3c(C)cccc3c(=O)n2-c2ccccc2)cc1OS(C)(=O)=O,Salmonella enterica,"microbial growth, well diffusion",TYPHIMURIUM,20 µg/mL,inhibition zone,3 mm
COc1ccc(-n2nc(C(=O)c3ccc(Nc4cnccn4)cc3)sc2=N)cc1,Salmonella enterica,"microbial growth, broth dilution",ATCC13076 TYPHIMURIUM,,MIC,50 µg/mL
